According to publication PMC6499389 (European journal of medicinal chemistry, 2019):
Where two headings read alike, the source gives them in different places.

Tests used:
calf thymus DNA (Ct-DNA) [1] = settings: ref Previous studies; cited from earlier work
hTopo I = biological target: T1, hTopo I (Homo sapiens, UniProt P11387); test: Relaxation assay for hTopo I; type: biochemical; settings: for fold lower activity (loss in hTopo I inhibition) than 5a: relative to 5a; for fold lower activity (loss in hTopo I inhibition) than 5a / fold lower activity (loss in hTopo I inhibition) than 217: from relaxation assay IC50; for fold lower activity (loss in hTopo I inhibition) than 217: relative to 217
T1 sequence (P11387 1-765): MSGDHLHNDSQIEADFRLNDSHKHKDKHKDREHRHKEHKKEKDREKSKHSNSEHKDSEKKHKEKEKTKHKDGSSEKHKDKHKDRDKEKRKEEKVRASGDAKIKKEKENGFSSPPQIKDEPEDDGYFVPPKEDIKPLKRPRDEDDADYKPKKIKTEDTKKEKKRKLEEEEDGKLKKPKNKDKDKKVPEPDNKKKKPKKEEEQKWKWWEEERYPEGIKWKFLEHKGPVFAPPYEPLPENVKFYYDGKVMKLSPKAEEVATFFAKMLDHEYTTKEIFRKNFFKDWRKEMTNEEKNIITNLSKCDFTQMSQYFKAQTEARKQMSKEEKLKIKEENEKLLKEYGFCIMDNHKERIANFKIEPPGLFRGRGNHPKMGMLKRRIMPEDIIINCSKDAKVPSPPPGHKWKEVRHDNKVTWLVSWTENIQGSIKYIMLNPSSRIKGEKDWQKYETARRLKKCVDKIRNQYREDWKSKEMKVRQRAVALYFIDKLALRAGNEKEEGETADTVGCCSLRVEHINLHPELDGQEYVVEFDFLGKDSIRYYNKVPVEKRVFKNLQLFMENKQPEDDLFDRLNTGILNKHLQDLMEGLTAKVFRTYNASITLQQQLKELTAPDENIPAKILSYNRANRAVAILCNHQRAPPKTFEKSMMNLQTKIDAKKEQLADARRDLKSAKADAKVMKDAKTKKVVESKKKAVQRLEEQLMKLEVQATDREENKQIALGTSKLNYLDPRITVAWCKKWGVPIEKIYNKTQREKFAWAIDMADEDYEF
Summary of the method: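 Supercoiled pBR322 (0.3 μg) was relaxed by 1 unit of commercial human Topo I. Buffer: 50 mM Tris-HCl pH 7.5, 100 mM NaCl, 10 mM MgCl2, 1 mM DTT, 50 μg/ml BSA, plus varied test compound concentrations. Incubation was 15 min at 37°C, stopped with 25 mM EDTA. Products ran on 1.2% agarose, 2 V/cm, 15 h, TAE, then were ethidium-stained and imaged. IC50 came from band quantification.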

[2] = tested on: colon cancer (HT-29) xenograft; settings: HT-29 xenograft model, mice; cited from earlier work
calf thymus DNA (Ct-DNA) [3] = test: DNA binding assay; settings: several ratios of DNA to FQ
[4] = tested on: 27-bp sequence d(CCTTACGTGCATAGTCATTCATGACCG) of dsDNA; test: DNA binding assay; settings: compound 25 μM

CCn1cc(C(=O)O)c(=O)c2cc(F)c(N3CCNCC3)cc21 [Norfloxacin]
bathochromic shift upon addition of Ct-DNA (calf thymus DNA (Ct-DNA) [1]): an observed bathochromic shift | fluorescence quenching upon addition of Ct-DNA (calf thymus DNA (Ct-DNA) [1]): significant quenching

O=C(O)c1cn(Cc2ccc(-n3cccn3)cc2)c2cc(N3C[C@H]4CCNC[C@H]4C3)c(F)cc2c1=O [300B/9c, 1-(4-(1H-pyrazol-1-yl)benzyl)-6-fluoro-7-((3aS,7aS)-hexahydro-1H-pyrrolo[3,4-c]pyridin-2(3H)-yl)-4-oxo-1,4-dihydroquinoline-3-carboxylic acid]
fold improvement of hTopo I inhibition compared to 9a (hTopo I; relative to 9a): 2 fold

COc1c(N2CC[C@@H](CN)C2)c(F)cc2c(=O)c(C(=O)O)cn(Cc3ccc4ccccc4c3)c12 [Compound 227]
inhibition of proliferation of colon cancer in vivo [2]: exhibited activity but was not as effective as 217

O=C(O)c1cn(Cc2ccc(-c3ccccc3)cc2)c2cc(N3C[C@H]4CCNC[C@H]4C3)c(F)cc2c1=O [091/5k, 1-([1,1′-biphenyl]-4-ylmethyl)-6-fluoro-7-((3aS,7aS)-hexahydro-1H-pyrrolo[3,4-c]pyridin-2(3H)-yl)-4-oxo-1,4-dihydroquinoline-3-carboxylic acid]
fold lower activity (loss in hTopo I inhibition) than 5a (hTopo I): 4 fold | fold more active than 5f (hTopo I; relative to C7 N-methyl AMP analog 5f): ~3 fold

COc1c(N2CC[C@@H](CN)C2)c(F)cc2c(=O)c(C(N)=O)cn(Cc3ccc(-c4ccccc4)cc3)c12 [251/3b, (S)-1-([1,1′-biphenyl]-4-ylmethyl)-7-(3-(aminomethyl)pyrrolidin-1-yl)-6-fluoro-8-methoxy-4-oxo-1,4-dihydroquinoline-3-carboxamide]
fold lower activity (loss in hTopo I inhibition) than 217 (hTopo I): 3- to 7 fold

COc1c(N2CC[C@@H](CN)C2)c(F)cc2c(=O)c(C(=O)O)cn(Cc3ccc(-n4cccn4)cc3)c12 [292B/7a, (S)-1-(4-(1H-pyrazol-1-yl)benzyl)-7-(3-(aminomethyl)pyrrolidin-1-yl)-6-fluoro-8-methoxy-4-oxo-1,4-dihydroquinoline-3-carboxylic acid]
fold lower activity (loss in hTopo I inhibition) than 217 (hTopo I): ≥ 7 fold

O=C(O)c1cn(Cc2ccc(-c3ccccc3)cc2)c2cc(N3CC4CNCC4C3)c(F)cc2c1=O (stereo not drawn) [089/5l, 1-([1,1′-biphenyl]-4-ylmethyl)-6-fluoro-7-(hexahydropyrrolo[3,4-c]pyrrol-2(1H)-yl)-4-oxo-1,4-dihydroquinoline-3-carboxylic acid]
fold lower activity (loss in hTopo I inhibition) than 5a (hTopo I): 2 fold

CN[C@@H]1CCN(c2cc3c(cc2F)c(=O)c(C(=O)O)cn3Cc2ccc(-c3ccccc3)cc2)C1 [118/5h, (R)-1-([1,1′-biphenyl]-4-ylmethyl)-6-fluoro-7-(3-(methylamino)pyrrolidin-1-yl)-4-oxo-1,4-dihydroquinoline-3-carboxylic acid]
fold lower activity (loss in hTopo I inhibition) than 5a (hTopo I): 2 fold

COc1c(N2CC[C@@H](CN)C2)c(F)cc2c(=O)c(C(=O)O)cn(Cc3ccc(-c4ccccc4)cc3)c12 [Compound 217]
fluorescence quenching upon addition of Ct-DNA (calf thymus DNA (Ct-DNA) [3]): Modest fluorescence quenching | bathochromic shift upon addition of Ct-DNA (calf thymus DNA (Ct-DNA) [3]; fluoroquinolone 25 μM, Ct-DNA 0 or 400 μM): no bathochromic shift was observed | bathochromic shift upon addition of 27-bp dsDNA [4]: a bathochromic shift was not observed | fluorescence quenching upon addition of 27-bp dsDNA ([4]; dsDNA 0–200 μM, n=3): quenched in a concentration-dependent manner | inhibition of proliferation of colon cancer in vivo [2]: inhibited the proliferation of colon cancer in vivo as well as fluorouracil

NC[C@@H]1CCN(c2ccc3c(=O)c(C(=O)O)cn(Cc4ccc(-c5ccccc5)cc4)c3c2)C1 [086B/6a, (S)-1-([1,1′-biphenyl]-4-ylmethyl)-7-(3-(aminomethyl)pyrrolidin-1-yl)-4-oxo-1,4-dihydroquinoline-3-carboxylic acid]
fold lower activity (loss in hTopo I inhibition) than 5a (hTopo I): ~4 fold | fold lower activity than its cognate C6-fluorine analog 7a (hTopo I; relative to 7a as printed): 4 fold

COc1c(N2CC[C@@H](CN)C2)c(F)cc2c(=O)c(C(=O)O)cn(Cc3cc(-c4ccccc4)no3)c12 [294B/7b, (S)-7-(3-(aminomethyl)pyrrolidin-1-yl)-6-fluoro-8-methoxy-4-oxo-1-((3-phenylisoxazol-5-yl)methyl)-1,4-dihydroquinoline-3-carboxylic acid]
fold lower activity (loss in hTopo I inhibition) than 217 (hTopo I): ≥ 7 fold

N[C@@H]1CCN(c2cc3c(cc2F)c(=O)c(C(=O)O)cn3Cc2ccc(-c3ccccc3)cc2)C1 [117/5g, (R)-1-([1,1′-biphenyl]-4-ylmethyl)-7-(3-aminopyrrolidin-1-yl)-6-fluoro-4-oxo-1,4-dihydroquinoline-3-carboxylic acid]
fold lower activity (loss in hTopo I inhibition) than 5a (hTopo I): 4 fold

O=C(O)c1cn(Cc2ccc(-n3cccn3)cc2)c2cc(NC[C@@H]3CCNC3)c(F)cc2c1=O [298B/9e, (R)-1-(4-(1H-pyrazol-1-yl)benzyl)-6-fluoro-4-oxo-7-((pyrrolidin-3-ylmethyl)amino)-1,4-dihydroquinoline-3-carboxylic acid]
IC50 (hTopo I): > 200 µM

COc1c(N2CC[C@@H](N)C2)c(F)cc2c(=O)c(C(=O)O)cn(Cc3ccc(-c4ccccc4)cc3)c12 [226/4d, (R)-1-([1,1′-biphenyl]-4-ylmethyl)-7-(3-aminopyrrolidin-1-yl)-6-fluoro-8-methoxy-4-oxo-1,4-dihydroquinoline-3-carboxylic acid]
fold lower activity (loss in hTopo I inhibition) than 217 (hTopo I): more than 3 fold

CN[C@@H]1CCN(c2c(F)cc3c(=O)c(C(=O)O)cn(Cc4ccc(-c5ccccc5)cc4)c3c2OC)C1 [228/4e, (R)-1-([1,1′-biphenyl]-4-ylmethyl)-6-fluoro-8-methoxy-7-(3-(methylamino)pyrrolidin-1-yl)-4-oxo-1,4-dihydroquinoline-3-carboxylic acid]
fold lower activity (loss in hTopo I inhibition) than 217 (hTopo I): about 2 fold

CNC(=O)c1cn(Cc2ccc(-c3ccccc3)cc2)c2c(OC)c(N3CC[C@@H](CN)C3)c(F)cc2c1=O [242/3a, (S)-1-([1,1′-biphenyl]-4-ylmethyl)-7-(3-(aminomethyl)pyrrolidin-1-yl)-6-fluoro-8-methoxy-N-methyl-4-oxo-1,4-dihydroquinoline-3-carboxamide]
fold lower activity (loss in hTopo I inhibition) than 217 (hTopo I): 3- to 7 fold

COc1c(N2CC[C@@H](CN)C2)c(F)cc2c(=O)c(C(=O)O)cn(Cc3ccc(-c4ccc(F)cc4)cc3)c12 [277/7c, (S)-7-(3-(aminomethyl)pyrrolidin-1-yl)-6-fluoro-1-((4′-fluoro-[1,1′-biphenyl]-4-yl)methyl)-8-methoxy-4-oxo-1,4-dihydroquinoline-3-carboxylic acid]
fold lower activity (loss in hTopo I inhibition) than 217 (hTopo I): 2 fold
